ChEMBL document CHEMBL3875163, “Novel urea and bis-urea primaquine derivatives with hydroxyphenyl or halogenphenyl substituents: Synthesis and biological evaluation” (Eur J Med Chem, 2016)
In brackets after ≈: the same amount, converted by molar mass. Activity calls are given as the source filed them. The calls are words filed in the database; no cut-off is given here.

Assays:
Pseudomonas aeruginosa [1] = test: Antibacterial activity against Pseudomonas aeruginosa ATCC 27853 after 18 hrs by serial microdilution broth assay; assay type: functional; details: ATCC 27853, 18 h
How it was run: (§1)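 Broth microdilution MIC per EUCAST for aerobic bacteria in Mueller-Hinton broth, serial dilution 1000 to 0.78125 µg/ml from 10 mg/ml DMSO stocks. Inoculum from trypticase soy broth cultures (18 h, 37 °C), set to 0.5 McFarland in PBS pH 7.4, diluted 1:10. 18 h aerobic incubation at 35 °C in dark, then TTC 0.5 mg/ml for 3 h, HCl-isopropanol, A490. MIC = lowest concentration giving 50% inhibition versus untreated; duplicates.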

Staphylococcus aureus [2] = test: Antibacterial activity against methicillin sensitive Staphylococcus aureus ATCC 25213 after 18 hrs by serial microdilution broth assay; assay type: functional; details: ATCC 25213, 18 h; how it was run: as §1
[3] = Growth inhibition of human SW620 cells after 72 hrs by MTT assay; assay type: functional, cell-based; details: SW-620, 72 h
How it was run: (§2)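 Modified NCI DTP protocol: cells in DMEM with 10% FBS, 2 mM glutamine, antibiotics, 37 °C, 5% CO2; seeded 1 × 10^4 to 3 × 10^4 cells/ml on day 0, exposed to five 10-fold dilutions (10^-8 to 10^-4 M) for 72 h; solvent control. MTT read-out; quadruplicate points in three experiments; IC50 by linear regression of growth percentages bracketing 50%.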

[4] = Growth inhibition of human MIAPaCa2 cells after 72 hrs by MTT assay; assay type: functional, cell-based; details: MIA PaCa-2, 72 h
Staphylococcus aureus [5] = test: Antibacterial activity against Staphylococcus aureus ATCC 6538 after 18 hrs by serial microdilution broth assay; assay type: functional; details: ATCC 6538, 18 h; how it was run: as §1
[6] = Growth inhibition of human NCI-H460 cells after 72 hrs by MTT assay; assay type: functional, cell-based; details: NCI-H460, 72 h; how it was run: as §2
Candida albicans = test: Antifungal activity against Candida albicans ATCC 90028 after 18 hrs by serial microdilution broth assay; assay type: functional; details: ATCC 90028, 18 h
How it was run: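 Yeast microdilution in RPMI 1640 with glutamine plus 2% glucose, 1000 to 0.78125 µg/ml from 10 mg/ml DMSO stocks. Growth read with XTT (10 mg/ml) mixed 7:1 with menadione (1 mg/ml in acetone), absorbance at 540 nm. MIC taken as lowest concentration giving 50% growth inhibition versus untreated cells; tests in duplicate.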

Enterococcus faecalis [7] = test: Antibacterial activity against vancomycin susceptible Enterococcus faecalis ATCC 29212 after 18 hrs by serial microdilution broth assay; assay type: functional; details: ATCC 29212, 18 h; how it was run: as §1
Pseudomonas aeruginosa [8] = test: Antibacterial activity against multi-drug resistant Pseudomonas aeruginosa MFBF after 18 hrs by serial microdilution broth assay; assay type: functional
How it was run: (§3)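 EUCAST-based broth microdilution in Mueller-Hinton broth. Glycerol stock cultures grown in trypticase soy broth 18 h at 37 °C; inoculum in PBS pH 7.4 at 0.5 McFarland, diluted 1:10 in broth. Compounds from DMSO stocks, 1000 to 0.78125 µg/ml; 18 h aerobic, 35 °C, dark. TTC 0.5 mg/ml added, 3 h, then HCl/isopropanol, A490. MIC = lowest concentration giving 50% inhibition vs untreated; duplicates, averaged.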

Bacillus pumilus = test: Antibacterial activity against Bacillus pumilus NCTC 8241 after 18 hrs by serial microdilution broth assay; assay type: functional; details: NCTC 8241, 18 h; how it was run: as §1
[9] = Growth inhibition of mouse L1210 cells after 72 hrs by MTT assay; assay type: functional, cell-based; details: L1210, 72 h
Pseudomonas aeruginosa [10] = test: Antibacterial activity against Pseudomonas aeruginosa ATCC 9027 after 18 hrs by serial microdilution broth assay; assay type: functional; details: ATCC 9027, 18 h; how it was run: as §3
[11] = Growth inhibition of human Molt4/C8 cells after 72 hrs by MTT assay; assay type: functional, cell-based; details: MOLT-4, 72 h
Escherichia coli = test: Antibacterial activity against Escherichia coli ATCC 10535 after 18 hrs by serial microdilution broth assay; assay type: functional; details: ATCC 10535, 18 h; how it was run: as §1
[12] = Antioxidant activity assessed as DPPH radical scavenging activity at 100 uM after 60 mins relative to control; assay type: functional
How it was run: (§4)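 Compound in DMSO added to DPPH in absolute ethanol, 0.1 mM final; absorbance at 517 nm after 20 and 60 min at room temperature. At least triplicate.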

[13] = Growth inhibition of human MCF7 cells after 72 hrs by MTT assay; assay type: functional, cell-based; details: MCF7, 72 h; how it was run: as §2
[14] = Growth inhibition of human CEM cells after 72 hrs by MTT assay; assay type: functional, cell-based; details: CCRF-CEM
[15] = Cytotoxicity against HEK cells assessed as reduction in cell viability at 12.5 to 200 ug/ml after 24 hrs by MTT assay; assay type: toxicity, cell-based; details: human, hek293, 24 h
How it was run: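 HEK 293 cells, 5 × 10^3 per well, treated next day for 24 h with compound (range within 200 to 1.5625 µg/ml). MTT 0.5 mg/ml in DMEM/10% FBS, 4 h at 37 °C, 5% CO2; formazan in DMSO, A570. Viability as percent of untreated control; triplicates, three independent experiments.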

[16] = Antioxidant activity assessed as inhibition of AAPH-induced linoleic acid lipid peroxidation at 1 x 10^-4 M by UV-absorbance method relative to control; assay type: functional
How it was run: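 Linoleic acid peroxidation: 16 mM sodium linoleate dispersion in 0.05 M phosphate buffer pH 7.4 at 37 °C under air, initiated by AAPH (40 mM solution); compound at 1 × 10^-4 M; oxidation followed at 234 nm. At least triplicate.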

Enterococcus faecalis [17] = test: Antibacterial activity against vancomycin resistant Enterococcus faecalis MFBF 11419 after 18 hrs by serial microdilution broth assay; assay type: functional; details: MFBF 11419, 18 h; how it was run: as §3
[18] = Hemolytic activity against human RBC at 100 ug/ml after 1 hr relative to control; assay type: ADME, cell-based, Erythrocyte; details: red blood cells (RBC), read-out: Activity
Bacillus cereus = test: Antibacterial activity against Bacillus cereus ATCC 11778 after 18 hrs by serial microdilution broth assay; assay type: functional; details: ATCC 11778, 18 h; how it was run: as §1
[19] = Antioxidant activity assessed as DPPH radical scavenging activity at 100 uM after 20 mins relative to control; assay type: functional; how it was run: as §4
[20] = Growth inhibition of human HeLa cells after 72 hrs by MTT assay; assay type: functional, cell-based
Bacillus spizizenii = test: Antibacterial activity against Bacillus subtilis ATCC 6633 after 18 hrs by serial microdilution broth assay; assay type: functional; details: ATCC 6633, 18 h; how it was run: as §1
Staphylococcus aureus [21] = test: Antibacterial activity against methicillin sensitive Staphylococcus aureus ATCC 25923 after 18 hrs by serial microdilution broth assay; assay type: functional; details: ATCC 25923, 18 h; how it was run: as §3
Staphylococcus aureus [22] = test: Antibacterial activity against methicillin resistant Staphylococcus aureus MFBF 10682 after 18 hrs by serial microdilution broth assay; assay type: functional; details: MFBF 10682, 18 h; how it was run: as §3
Glycine max = test: Inhibition of soybean LOX assessed as reduction in conversion of sodium linoleate to 13-hydroperoxylinoleic acid at 1 x 10^-4 M relative to control
How it was run: (§5)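 Soybean lipoxygenase incubated at room temperature with sodium linoleate (0.1 mM) and test compound (DMSO stocks); formation of 13-hydroperoxylinoleic acid read at 234 nm. Single-point screening at 1 × 10^-4 M; IC50 from several concentrations. At least triplicate.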

Staphylococcus aureus [23] = test: Antibacterial activity against methicillin resistant Staphylococcus aureus MFBF 10679 after 18 hrs by serial microdilution broth assay; assay type: functional; details: MFBF 10679, 18 h; how it was run: as §3
MCF7 [24] = test: Potency index, ratio of ciplatin IC50 to compound IC50 for human MCF7 cells; assay type: functional
[25] = Cell cycle arrest in human MCF7 cells assessed as decrease in G1 population at 0.31 uM after 24 hrs by propidium iodide staining based flow cytometry; assay type: functional
How it was run: (§6)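 MCF-7 grown in EMEM with 10% FBS, L-glutamine, pyruvate, insulin; treated 0.31 µM for 24 h, DMSO (0.022%) vehicle control. Cells ethanol-fixed (70%, 24 h, -20 °C), RNase A 20 µg/ml 30 min 37 °C, PI 5.5 µg/ml 10 min dark; 20 000 cells by flow cytometry; G1, S, G2/M fractions; three independent experiments, Newman-Keuls test.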

[26] = Cell cycle arrest in human MCF7 cells assessed as increase in G2/M population at 0.31 uM after 24 hrs by propidium iodide staining based flow cytometry; assay type: functional; how it was run: as §6
MCF7 [27] = test: Induction of apoptosis in human MCF7 cells assessed as increase in cleaved PARP-1 expression at 0.31 uM after 72 hrs by immunoblot method; assay type: functional, cell-based
How it was run: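 MCF-7 treated at 0.31 µM for up to 72 h, controls DMSO and 1 µM doxorubicin. Lysates (CelLytic M with protease inhibitors), BCA quantification; 5 µg protein on 4-20% gels, nitrocellulose transfer, milk block; anti-PARP-1 (1:1000), GAPDH loading control (1:5000) overnight 4 °C, HRP anti-rabbit 1:2000, ECL detection; three independent experiments.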

MCF7 [28] = test: Induction of apoptosis in human MCF7 cells assessed as increase in number of necrotic cells at 0.31 uM after 72 hrs by Annexin-V FITC/propidium iodide staining based flow cytometry; assay type: functional, cell-based
How it was run: (§7)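 MCF-7 treated 0.31 µM for 72 h, DMSO control. Washed cells at 1 × 10^6 per 100 µl Annexin V binding buffer, stained FITC Annexin V plus PI 15 min room temperature in dark; 10 000 cells by flow cytometry (ex 488, em 530/580 nm). Viable, early apoptotic, late apoptotic/necrotic and necrotic fractions; three experiments, Duncan test.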

MCF7 [29] = test: Induction of apoptosis in human MCF7 cells assessed as increase in number of late apoptotic/necrotic cells at 0.31 uM after 72 hrs by Annexin-V FITC/propidium iodide staining based flow cytometry; assay type: functional, cell-based; how it was run: as §7
[30] = Inhibition of soybean LOX assessed as reduction in conversion of sodium linoleate to 13-hydroperoxylinoleic acid; set-up: species or system Glycine max; how it was run: as §5

Row | Compound | MIC50 (Pseudomonas aeruginosa [1]) [µg/mL] | MIC50 (Staphylococcus aureus [2]) [µg/mL] | IC50 [3] [µM] | IC50 [4] [µM] | MIC50 (Staphylococcus aureus [5]) [µg/mL] | IC50 [6] [µM] | MIC50 (Candida albicans) [µg/mL] | MIC50 (Enterococcus faecalis [7]) [µg/mL] | MIC50 (Pseudomonas aeruginosa [8]) [µg/mL] | MIC50 (Bacillus pumilus) [µg/mL] | IC50 [9] [µM] | MIC50 (Pseudomonas aeruginosa [10]) [µg/mL] | IC50 [11] [µM] | Activity [12] [%] | IC50 [13] [µM] | IC50 [14] [µM] | inhibition [16] [%] | Activity [19] [%] | IC50 [20] [µM] | inhibition (Glycine max) [%] | other results
1 | COc1cc(NC(C)CCCNC(=O)Nc2ccc(C(F)(F)F)cc2)c2ncccc2c1 (configuration not stated) | 25 (≈ 56 µM) | 50 (≈ 112 µM) | 22 | 8.4 | 25 (≈ 56 µM) | 24 | > 100 | > 100 | 150 (≈ 336 µM) | > 100 | 7.4 | 100 (≈ 224 µM) | 20 | 36.4 | 1.9 | 14 | 67 | 38.9 | 8.3 | 22.4 | MIC50 (Escherichia coli): > 100 µg/mL; Activity [15]: Non-Toxic; MIC50 (Enterococcus faecalis [17]): > 100 µg/mL; hemolysis at 1 h, 100 ug/ml [18]: 7.85%; MIC50 (Bacillus cereus): > 100 µg/mL; MIC50 (Bacillus spizizenii): > 100 µg/mL; MIC50 (Staphylococcus aureus [21]): 35 µg/mL (≈ 78.4 µM); MIC50 (Staphylococcus aureus [22]): > 100 µg/mL; MIC50 (Staphylococcus aureus [23]): > 100 µg/mL
2 | COc1cc(NC(C)CCCNC(=O)NNC(=O)Nc2ccc(F)cc2)c2ncccc2c1 (configuration not stated) | – | – | > 100 | ≥ 250 | – | > 100 | – | – | – | – | 104 | – | ≥ 250 | – | 0.31 | 118 | – | 7.6 | ≥ 250 | 31.9 | Ratio IC50 (MCF7 [24]): 42; Activity [25]: Active; Activity [26]: Active; Activity (MCF7 [27]): Active; Activity (MCF7 [28]): Active; Activity (MCF7 [29]): Active
3 | COc1cc(NC(C)CCCNC(=O)Nc2ccc(Br)cc2)c2ncccc2c1 (configuration not stated) | 25 (≈ 54.7 µM) | > 100 | 23 | 23 | 50 (≈ 109 µM) | 30 | > 100 | > 100 | 100 (≈ 219 µM) | 100 (≈ 219 µM) | 18 | 100 (≈ 219 µM) | 25 | 46.4 | 2.6 | 23 | 80.4 | 46.2 | 20 | 37.1 | MIC50 (Escherichia coli): > 100 µg/mL; Activity [15]: Non-Toxic; MIC50 (Enterococcus faecalis [17]): > 100 µg/mL; hemolysis at 1 h, 100 ug/ml [18]: < 1%; MIC50 (Bacillus cereus): 50 µg/mL (≈ 109 µM); MIC50 (Bacillus spizizenii): 25 µg/mL (≈ 54.7 µM); MIC50 (Staphylococcus aureus [21]): > 100 µg/mL; MIC50 (Staphylococcus aureus [22]): > 100 µg/mL; MIC50 (Staphylococcus aureus [23]): > 100 µg/mL
4 | COc1cc(NC(C)CCCNC(=O)NNC(=O)Nc2cccc(F)c2)c2ncccc2c1 (configuration not stated) | – | – | 9.5 | 69 | – | 50 | – | – | – | – | 108 | – | ≥ 250 | 100 | 0.15 | 98 | 58.2 | 75.7 | > 250 | 67.4 | IC50 [30]: 40 µM
